Screens: PubChem, Sanford-Burnham Center for Chemical Genomics
GRIN3A LBD mod: modulates the human NR3A ligand-binding domain; 340,000 tested, 2.5% active; NR3A LBD differential scanning fluorimetry, Tm shift; 0% = protein alone, 100% = glycine-bound protein; Tm shift relative to glycine control, % at 25 µM;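 active = melting temperature shift of at least 10% of the positive control shift, at one fixed dose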
EBI2 antag: blocks human EBI2 receptor beta-arrestin signaling | P32249 | EBI2 beta-arrestin recruitment, luminescence, 7a,25-OHC stimulated | inhibition, % at 5 µM | 360,000 tested, 0.81% active | AID 651636; in the data active = inhibition above about 38%;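 note: enzyme fragment complementation signal reports receptor beta-arrestin coupling in cells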
MPTP inh: inhibitors of mitochondrial permeability transition pore; isolated mouse mitochondria, Ca2+ swelling absorbance, 30 min; inhibition, % at 10 µM; 360,000 tested, 1.4% active; AID 602449;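 active = inhibition of 50% or more, scaled per plate between neutral and stimulator controls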
SENP1 inh: SENP1 (human) catalytic domain inhibition; Q9P0U3; recombinant SENP1 catalytic domain, CyPet-SUMO1-YPet FRET cleavage; inhibition, % at 10 µM; 360,000 tested, 0.21% active;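 active = inhibition at least 30% at 10 µM, raw YFP signal under a set limit, fluorescence ratio 0.5 to 1.5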
Target sequence (Q9P0U3 419-644 limits assumed): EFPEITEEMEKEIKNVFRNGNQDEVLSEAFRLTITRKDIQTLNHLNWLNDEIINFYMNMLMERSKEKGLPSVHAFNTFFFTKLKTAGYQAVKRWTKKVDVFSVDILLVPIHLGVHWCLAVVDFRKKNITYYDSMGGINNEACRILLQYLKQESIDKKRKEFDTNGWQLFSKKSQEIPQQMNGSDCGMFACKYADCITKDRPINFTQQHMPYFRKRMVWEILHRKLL
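System: Recombinant human SENP1 catalytic domain, His6-tagged | Incubation: Enzyme reaction for 50 min at room temperature, dark | Medium: Tris pH 8 with BME, BSA, NP40 and catalase | Also added: 25 nM SUMO1 FRET substrate | Compound: 10 µM single point, 0.5% DMSO | Measured by: FRET fluorescence in CFP and YFP emission channels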
Numbers stand for hits; n = inactive; x = no result shown. Hits are enriched below; roughly 4.4% of the tested compounds scored in any of these assays.

SMILES	GRIN3A LBD mod	EBI2 antag	MPTP inh	SENP1 inh
Nc1nonc1-n1nnc(C(=O)N/N=C/c2ccccc2)c1CSc1ccccc1	35	n	n	n
CCCC(=O)Nc1ccc(-c2csc(N/N=C\c3ccncc3)n2)cc1	18	n	n	n
COC(=O)C[C@H]1C[C@@H]2c3cc(NS(=O)(=O)c4cccc(OC)c4)ccc3O[C@@H]2[C@@H](CO)O1	x	n	n	n
Cc1ccc2[nH]c(=O)c(COC(=O)c3cccs3)cc2c1	n	n	n	n
CCOC(=O)c1ccc(OC(=O)CCCCCN=C(N)N)cc1	n	n	n	n
NC(=O)c1ccccc1NC(=O)CCCCCn1nnc2ccccc2c1=O	12	n	n	n
COc1ccc(/C=C/C(=O)OCC(=O)NCc2ccccc2Cl)cc1OC	n	n	n	n
Cc1ccccc1Nc1ccc([N+](=O)[O-])cn1	n	n	n	n
N/C(=N\OC(=O)c1ccccc1)C(C(=O)NOC(=O)c1ccccc1)C1CCCCC1 (stereo unspecified)	n	n	n	n
COc1ccc(/C=N/NC(=O)CNC(=O)c2ccc3c(c2)OCCO3)c(C(=O)O)c1OC	n	n	n	n
C=CCN1C(=O)c2ccccc2Sc2ccc(C(=O)NCC(OC)OC)cc21	n	n	n	n
Cc1c(C(=O)Nc2ccc3oc(-c4cccnc4)nc3c2)oc2ccccc12	16	n	n	n
CCOc1ccc(NC(=O)CN(C)C(=O)c2cn(-c3ccc(C)cc3)nc2-c2cccc(OC)c2)cc1OCC	n	n	n	n
Cc1cccc(NC(=O)CN(C)S(=O)(=O)c2ccc3c(c2)n(C)c(=O)c(=O)n3C)c1C	13	n	n	n
COc1ccccc1/C=C/C=N/Nc1cccc(C(=O)O)c1	n	n	n	n
Cc1ccc2nc(-c3ccc(-c4cccc(Cl)c4)cc3)c(NCc3ccccc3)n2c1	n	58	n	n
COc1cccc(C(=O)N/N=C/c2cn[nH]c2-c2ccc(OC)cc2OC)c1	n	n	n	n
O=C1/C(=C/c2ccccc2)Oc2cc(OC(=O)N3CCOCC3)ccc21	20.5	n	n	n
COCCNC(=O)CSc1ccc(-c2nc3ccccc3[nH]2)cn1	n	n	n	n
Nc1ccc2c(c1)C(=O)c1ccc(N)cc1-2	n	n	n	n
CCOC(=O)C1=NNC2(c3ccc(Cl)cc3)C(=O)N(c3ccc(C)cc3)C(=O)C12 (stereo unspecified)	n	n	n	n
COc1cccc(/C=N/NC(=S)Nc2cccc(S(=O)(=O)N(C)C)c2)c1	n	n	n	n
COc1ccc(/C=C/C(=O)Nc2ccccc2C(=O)O)cc1OC	n	n	n	n
CC1(C)Nc2ccccc2C(=O)N1c1ccc(Br)cc1	13	n	n	n
CCOC(=O)c1nnc(-c2ccccc2)nc1Sc1ccccc1Cl	n	n	n	n
SMILES	GRIN3A LBD mod	EBI2 antag	MPTP inh	SENP1 inh
N#CC1=C(SCC(=O)NC2CC2)NC(=O)C(C#N)C12CCCCC2 (stereo unspecified)	n	n	n	n
CC1CC(C#N)N(N(C)C)C1=C(C#N)C#N (stereo unspecified)	16.9	n	n	n
c1ccc(-c2nc(NCc3cccnc3)c3oc4ccccc4c3n2)cc1	n	n	n	n
O=C(O)c1cccc2c1-c1ccc(Cl)cc1C2=O	14	n	n	n
O=C(O)CCCc1nc2ccccc2s1	n	n	n	n
Cn1cnnc1SC(C(=O)Nc1ccc(F)cc1)c1ccccc1 (stereo unspecified)	n	n	n	n
CN1CCN(S(=O)(=O)c2cccc(C(=O)NC3(C)CCS(=O)(=O)C3)c2)CC1 (stereo unspecified)	n	n	n	n
N#CC(C#N)=C1C=CC=CN1/C(=C\c1ccco1)C(=O)c1ccc(Cl)cc1	n	73.6	n	n
COc1cc(CNCCc2c[nH]c3ccccc23)ccc1OCc1ccccc1F	n	n	n	n
O=C(NC1CCN(C(=O)Nc2ccc(F)cc2)CC1)c1ccccc1F	n	n	n	n
Cc1cc(S(=O)(=O)N2CCCC2C(=O)N2CCOCC2)c(C)cc1Cl (stereo unspecified)	58.2	n	n	n
CCOC(=O)c1ccc(Nc2ccc(-c3ccc(OC)c(OC)c3)nn2)cc1	26.1	n	n	n
COc1ccc(CCN2CC(C(=O)NC3CCCCC3)CC2=O)cc1OC (stereo unspecified)	n	n	n	n
Oc1ccc(Cl)cc1-c1cc(-c2ccccc2)n[nH]1	25	n	n	n
O=C(Nc1nccs1)c1ccc(Br)s1	n	n	n	n
CCOC(=O)c1[nH]c2ccc(F)cc2c1NC(=O)C1=COCCO1	20	n	n	n
